MrgX1 ag = activates human MrgX1 receptor signaling | AID 588627 | B-score at 10 µM | 0.44% of 310,000 active | MrgX1-HEK293 cells, Fluo-4 calcium fluorescence, agonist mode; stronger effect = higher value;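 active = calcium response B-score plate-corrected fluorescence ratio at least 3 library SD, with starting fluorescence B-score inside 5 SD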
Target sequence (Q96LB2 whole entry, looked up): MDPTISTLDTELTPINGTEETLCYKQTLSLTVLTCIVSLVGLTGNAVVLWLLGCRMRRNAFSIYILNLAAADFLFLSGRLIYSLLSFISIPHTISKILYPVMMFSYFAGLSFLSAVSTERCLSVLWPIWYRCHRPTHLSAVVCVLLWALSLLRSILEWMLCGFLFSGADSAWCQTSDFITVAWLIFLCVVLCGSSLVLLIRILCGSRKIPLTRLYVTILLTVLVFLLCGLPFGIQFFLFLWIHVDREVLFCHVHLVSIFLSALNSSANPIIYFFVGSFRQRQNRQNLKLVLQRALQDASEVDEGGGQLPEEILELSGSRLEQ
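Material: HEK293 cells stably expressing human MrgX1 receptor | Quantity: 15,000 cells per well | Times: Cells plated overnight, dye loaded 0.5 h 37 °C, 0.5 h room temperature | Measured by: Kinetic Fluo-4 NW fluorescence of intracellular calcium | Control set: Positive and negative controls per plate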
RGS4 block = human RGS4 inhibition. P49798. AID 463165. 0.45% of 310,000 active. B-score at 10 µM. HEK293 M3R/RGS4 inducible, Fluo-4 calcium flux; stronger effect = higher value; triggered by carbachol at its EC20;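 active = B-score, a plate-corrected calcium signal, over three deviations above library mean, with baseline fluorescence within five deviations of library mean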;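 note: RGS4 expression induced by doxycycline in cells with stable M3 receptor; B-score is computed from the integrated fluorescence ratio over baseline after carbachol; higher B-score means a larger calcium signal and so more RGS4 inhibition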
Target sequence (P49798 whole entry, looked up): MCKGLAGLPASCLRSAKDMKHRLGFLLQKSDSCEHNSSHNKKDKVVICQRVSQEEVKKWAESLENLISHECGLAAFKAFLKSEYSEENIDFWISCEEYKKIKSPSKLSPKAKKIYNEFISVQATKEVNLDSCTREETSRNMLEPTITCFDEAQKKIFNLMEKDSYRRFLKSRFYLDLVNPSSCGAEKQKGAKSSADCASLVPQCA
MrgX1 allo act = allosterically activates human MrgX1 receptor signaling; B-score at 10 µM; MrgX1-HEK293, Fluo-4 calcium flux, FDSS; stronger effect = higher value; 0.63% of 310,000 active;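 active = plate-corrected calcium response at least 3 library SD above typical, normal starting fluorescence, not activating the receptor alone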;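 note: compound read alongside a low EC10 to EC30 dose of BAM8-22 agonist; peak minus trough fluorescence over baseline measured at the second addition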
MrgX1 antag = antagonists of human MrgX1 receptor; B-score at 10 µM; Q96LB2; 1.3% of 310,000 active; MRGX1-HEK293 calcium flux, Fluo-4, BAM8-22 antagonism; stronger effect = lower value;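 active = calcium-response B-score plate-corrected more than 3 library SD below zero, starting fluorescence within 5 deviations, no agonist response on first addition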;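 note: peak minus trough fluorescence over baseline after final BAM8-22 challenge near maximal dose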
RGS4 pot = RGS4 potentiation or activation; B-score at 10 µM; 0.92% of 310,000 active; HEK293 M3R/inducible RGS4, carbachol calcium flux Fluo4; stronger effect = lower value;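 active = B-score of the integrated calcium signal more than 4 SD below the library mean, with starting fluorescence not abnormally high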;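 note: negative B-score means reduced calcium response which marks RGS4 activation or potentiation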
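Assay system: Inducible-RGS4 HEK293 cells carrying M3 receptor | Schedule: Compound preincubation 20 min at room temperature before agonist | Signal: Kinetic calcium fluorescence imaging with Fluo4-AM dye, 2 µM | Read-out basis: B score from integrated fluorescence ratio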
RGS4 act valid = confirmation of RGS4 activators; shares compounds with RGS4 pot; HEK293 M3R/RGS4 inducible, carbachol calcium flux Fluo4; inhibition, % at 10 µM; 89% of 1,100 active; AID 602282;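 active = inhibition above 3 SD of the buffer control wells, cut at about 41% in these data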;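 note: signal is the integrated peak-minus-minimum Fluo4 fluorescence over baseline ratio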
M3R Ca counter = RGS4 activator counter-screen hit in non-induced cells | inhibition, % at 10 µM | AID 602283 | shares compounds with RGS4 pot | 82% of 1,100 active | HEK293 M3R non-induced RGS4, Fluo4 calcium flux; after carbachol challenge at its EC90;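 active = inhibition exceeding 3 SD of buffer-only control wells, cut at about 26% in these data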;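 note: percent drop in integrated peak-minus-baseline over baseline Fluo4 ratio after carbachol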
Numbers without * were called inactive. In the library only some 3.5% were active in any assay of this set; here they are far more common.

What do the screens show for `O=C1CN(C(=O)COC(=O)CNS(=O)(=O)/C=C/c2ccccc2)c2ccccc2N1`?
MrgX1 ag: inactive; RGS4 block: inactive; MrgX1 allo act: inactive; MrgX1 antag: inactive; RGS4 pot: inactive

How did CN(CCOC(=O)C1c2ccccc2Oc2ccccc21)C(C)(C)C do in these assays?
MrgX1 ag: inactive; RGS4 block: inactive; MrgX1 allo act: inactive; MrgX1 antag: inactive; RGS4 pot: -7.88*; RGS4 act valid: 93.0*; M3R Ca counter: 96.3*

How did Fc1cccc(Cc2noc(CN3CCN(C4CCc5ccccc5C4)CC3)n2)c1 (stereo not given) do in these assays?
MrgX1 ag: inactive; RGS4 block: inactive; MrgX1 allo act: inactive; MrgX1 antag: inactive; RGS4 pot: -7.72*; RGS4 act valid: 92.5*; M3R Ca counter: 89.3*

Results for O=C(CCS(=O)(=O)Cc1ccccc1)Nc1nc2c(s1)CCCC2 ?
MrgX1 ag: inactive; RGS4 block: inactive; MrgX1 allo act: inactive; MrgX1 antag: inactive; RGS4 pot: -10.6*; RGS4 act valid: 0.0; M3R Ca counter: 0.0

How did CN1CCCN(C(=O)CC(c2ccccc2)c2ccccc2)CC1 do in these assays?
MrgX1 ag: inactive; RGS4 block: inactive; MrgX1 allo act: inactive; MrgX1 antag: inactive; RGS4 pot: -8.11*; RGS4 act valid: 88.5*; M3R Ca counter: 46.8*

What do the screens show for `CC(=O)/C=C1/SC(CC(=O)O)C(=O)N1c1ccccc1` (stereo not given)?
MrgX1 ag: inactive; RGS4 block: inactive; MrgX1 allo act: inactive; MrgX1 antag: inactive; RGS4 pot: inactive

What do the screens show for `COc1ccc(/C=C/C(=O)Nc2cccc(F)c2)cc1S(=O)(=O)N1CCOCC1`?
MrgX1 ag: inactive; RGS4 block: inactive; MrgX1 allo act: inactive; MrgX1 antag: inactive; RGS4 pot: inactive

Results for Cc1nc2ccccc2c2oc(C(=O)NCC3COc4ccccc4O3)cc12 (stereo not given) ?
MrgX1 ag: inactive; RGS4 block: inactive; MrgX1 allo act: inactive; MrgX1 antag: inactive; RGS4 pot: -11*; RGS4 act valid: 82.5*; M3R Ca counter: 42.3*

Results for O=C(c1ccc(-c2nc3ccccc3s2)o1)N1CCN(c2ccccc2O)CC1 ?
MrgX1 ag: inactive; RGS4 block: inactive; MrgX1 allo act: inactive; MrgX1 antag: inactive; RGS4 pot: -8.29*; RGS4 act valid: 86.0*; M3R Ca counter: 52.8*

What do the screens show for `COc1ccccc1OCC(=O)NNC(=O)Nc1ccccc1`?
MrgX1 ag: inactive; RGS4 block: inactive; MrgX1 allo act: inactive; MrgX1 antag: inactive; RGS4 pot: inactive

What do the screens show for `COC(=O)C1=C(O)/C(=C/c2cccc(OC)c2O)N=C1C`?
MrgX1 ag: inactive; RGS4 block: inactive; MrgX1 allo act: inactive; MrgX1 antag: inactive; RGS4 pot: inactive

How did CCOC(=O)c1c(C)[nH]c(C)c1S(=O)(=O)N(C)CC(=O)Nc1cccc(C)c1 do in these assays?
MrgX1 ag: inactive; RGS4 block: inactive; MrgX1 allo act: inactive; MrgX1 antag: inactive; RGS4 pot: inactive

How did CCCOc1ccc(OCCN2CCCC(C)C2)cc1 (stereo not given) do in these assays?
MrgX1 ag: inactive; RGS4 block: inactive; MrgX1 allo act: inactive; MrgX1 antag: inactive; RGS4 pot: -9.85*; RGS4 act valid: 91.5*; M3R Ca counter: 50.3*

Results for Cc1cc(NC(=O)c2nn(C)c(C)c2Br)no1 ?
MrgX1 ag: inactive; RGS4 block: inactive; MrgX1 allo act: inactive; MrgX1 antag: inactive; RGS4 pot: inactive

How did COc1ccc(S(=O)(=O)N2CCN(CCc3ccccc3)CC2)cc1 do in these assays?
MrgX1 ag: inactive; RGS4 block: inactive; MrgX1 allo act: inactive; MrgX1 antag: inactive; RGS4 pot: inactive

Results for O=S(=O)(Nc1ccccc1)c1ccc(-c2csnn2)cc1 ?
MrgX1 ag: inactive; RGS4 block: inactive; MrgX1 allo act: inactive; MrgX1 antag: inactive; RGS4 pot: -8.39*; RGS4 act valid: 63.0*; M3R Ca counter: 83.8*

Results for O=C(Nc1ccccc1F)Nc1cc(S(=O)(=O)N2CCOCC2)ccc1N1CCCC1 ?
MrgX1 ag: inactive; RGS4 block: inactive; MrgX1 allo act: inactive; MrgX1 antag: inactive; RGS4 pot: inactive

Results for O=C(Nc1cccc(Cl)c1N1CCCC1)c1ccc([N+](=O)[O-])o1 ?
MrgX1 ag: inactive; RGS4 block: inactive; MrgX1 allo act: inactive; MrgX1 antag: inactive; RGS4 pot: inactive

What do the screens show for `N#CCCN(Cc1ccccc1)C(=O)Nc1ccccc1`?
MrgX1 ag: inactive; RGS4 block: inactive; MrgX1 allo act: inactive; MrgX1 antag: inactive; RGS4 pot: inactive

What do the screens show for `CCCC(=O)C1=C(O)C(C(=O)OC)C(C)(C)CC1=Nc1ccccc1` (stereo not given)?
MrgX1 ag: inactive; RGS4 block: inactive; MrgX1 allo act: inactive; MrgX1 antag: inactive; RGS4 pot: inactive

What do the screens show for `O=C(Nc1ccccc1)c1ccc(-c2ccc(Br)cc2)o1`?
MrgX1 ag: inactive; RGS4 block: inactive; MrgX1 allo act: inactive; MrgX1 antag: inactive; RGS4 pot: inactive

What do the screens show for `COc1ccc(CN2CCCC(C(=O)c3ccc4c(c3)OCO4)C2)c(F)c1` (stereo not given)?
MrgX1 ag: inactive; RGS4 block: inactive; MrgX1 allo act: inactive; MrgX1 antag: inactive; RGS4 pot: -8.33*; RGS4 act valid: 91.0*; M3R Ca counter: 80.8*

What do the screens show for `CCN(CC)c1ccc(C=Nc2ccccc2)c(O)c1`?
MrgX1 ag: inactive; RGS4 block: inactive; MrgX1 allo act: inactive; MrgX1 antag: inactive; RGS4 pot: inactive

How did COc1ccc(CNC(C)C(=O)Nc2ccc3ccccc3c2)cc1OC (stereo not given) do in these assays?
MrgX1 ag: inactive; RGS4 block: inactive; MrgX1 allo act: inactive; MrgX1 antag: inactive; RGS4 pot: inactive

Results for COC(=O)c1cn(CCOc2ccccc2)c2ccccc12 ?
MrgX1 ag: inactive; RGS4 block: inactive; MrgX1 allo act: inactive; MrgX1 antag: inactive; RGS4 pot: inactive

Results for c1ccc(COc2ccc(OCCCN3CCCCC3)cc2)cc1 ?
MrgX1 ag: inactive; RGS4 block: inactive; MrgX1 allo act: inactive; MrgX1 antag: inactive; RGS4 pot: -7.71*; RGS4 act valid: 90.0*; M3R Ca counter: 62.8*

What do the screens show for `Cc1c(CCC(=O)N2CCC(C(=O)O)CC2)c(=O)oc2cc3oc4c(c3cc12)CCCC4`?
MrgX1 ag: inactive; RGS4 block: inactive; MrgX1 allo act: inactive; MrgX1 antag: inactive; RGS4 pot: inactive

Assay outcomes (PubChem BioAssay)
